Measured values: article PMC11231753 (Biofilm, 2024)
Converted amounts (≈) assume the structure as drawn.

Assays:
P. aeruginosa = conditions: cited from earlier work
[1] = system: Klebsiella pneumoniae, Proteus mirabilis, Pseudomonas aeruginosa, and Shigella flexineri; conditions: cited from earlier work
[2] = system: violacein production by C. violaceum 6267; assay: Quantitative anti-QS assay: inhibition of violacein production in 96 well plates; assay type: cell-based, Chromobacterium violaceum
C. violaceum 6267 = assay: MIC by broth microdilution against C. violaceum 6267; assay type: cell-based, Chromobacterium violaceum
Procedure, shortened: (§1)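 Strains maintained in LB (1 % peptone, 0.5 % yeast extract, 0.5 % NaCl). Broth microdilution in 96-well plates: 10⁶ CFU/mL exposed to serial two-fold dilutions of the test extract, overnight at 37 °C. MIC taken as the lowest concentration inhibiting growth. Amoxicillin-clavulanate and imipenem served as positive controls. Run in triplicate.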

[3] = system: P. aeruginosa PAO1 biofilm formation; assay: Inhibition of biofilm formation; assay type: cell-based, Pseudomonas aeruginosa; conditions: comparison of Fig. 5A, concentration not given
Procedure, shortened: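 Biofilm grown in LB broth with 10⁵ CFU/mL PAO1 and serial dilutions of the test extract (7.81–500 μg/mL) at 37 °C overnight. Amoxicillin-clavulanate (3.9–250 μg/mL) and imipenem (0.015–0.97 μg/mL) served as reference antibiotics. Biomass was stained with crystal violet and read at 600 nm to give percent inhibition. Biofilm cells were also viewed by inverted microscope. Run in triplicate; mean ± standard deviation.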

P. aeruginosa PAO1 = assay: MIC by broth microdilution against P. aeruginosa PAO1; assay type: cell-based, Pseudomonas aeruginosa
Procedure, shortened: as §1

O=c1c(O)c(-c2cc(O)c(O)c(O)c2)oc2cc(O)cc(O)c12 [myricetin]
MIC against P. aeruginosa ATCC 27853 (P. aeruginosa): 256 µg/mL (≈ 804 µM)
Concentration inhibiting bacterial growth of various Gram-negative bacteria [1]: 30 µg/mL

O=C/C=C/c1ccccc1 [Cinnamaldehyde]
Anti-QS activity (concentration inhibiting violacein production) ([2]; C. violaceum 6267): 7.81 µg/mL
percentage of inhibition (violacein production) ([2]; at the anti-QS concentration printed beside the value): 87.8 ± 2.32%
Inhibition of violacein production ([2]; ½ MIC (n-BuOH fraction 125 μg/mL; ethanolic extract 250 μg/mL)): 93.4%
MIC (C. violaceum 6267; Chromobacterium violaceum, 6267, read-out: MIC C. violaceum): 31.2 µg/mL (≈ 236 µM)
MIC C. violaceum (C. violaceum 6267; broth microdilution): 31.25 µg/mL (≈ 236 µM)

C[C@@H](O)[C@H]1C(=O)N2C(C(=O)O)=C(SCCN=CN)C[C@H]12 [Imipenem, imipenem]
Antibiofilm effect, percentage of inhibition [3]: 47.24%
MIC (P. aeruginosa PAO1; Pseudomonas aeruginosa, PAO1, read-out: MIC P. aeruginosa PAO1): 31.2 µg/mL (≈ 104 µM)
MIC P. aeruginosa PAO1 (P. aeruginosa PAO1; broth microdilution, overnight 37 °C): 31.25 µg/mL (≈ 104 µM)
